Sampled rows, rich in hits. Any-hit rate of the full collection: about 4.1%.
MrgX1 ag: activates human MrgX1 receptor signaling | AID 588627 | MrgX1-HEK293 cells, Fluo-4 calcium fluorescence, agonist mode; active compounds read high | B-score at 10 µM | actives 0.44% (n = 310,000);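 active means calcium response B-score plate-corrected fluorescence ratio at least 3 library SD, with starting fluorescence B-score inside 5 SD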
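times = overnight plating, then 30 min 37 °C plus 30 min room-temperature dye loading | assay system = stable human MrgX1 HEK293 cell line | input = fifteen thousand cells per well | signal = kinetic calcium dye fluorescence, Fluo-4 NW | dosing = compound delivered in addition one of three | read-out = B-scored fluorescence response ratio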
MrgX1 PAM: human MrgX1 positive allosteric modulation, primary screen. B-score at 10 µM. MrgX1-HEK293, Fluo-4 calcium flux, FDSS; active compounds read high. actives 0.63% (n = 310,000). Q96LB2;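 active means plate-corrected calcium response at least 3 library SD above typical, normal starting fluorescence, not activating the receptor alone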;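 further: compound read alongside a low EC10 to EC30 dose of BAM8-22 agonist; peak minus trough fluorescence over baseline measured at the second addition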
RGS4 block: inhibitors of human RGS4 | B-score at 10 µM | HEK293 M3R/RGS4 inducible, Fluo-4 calcium flux; active compounds read high; triggered by carbachol at its EC20 | actives 0.45% (n = 310,000);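 active means B-score, a plate-corrected calcium signal, over three deviations above library mean, with baseline fluorescence within five deviations of library mean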;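 further: RGS4 expression induced by doxycycline in cells with stable M3 receptor; B-score is computed from the integrated fluorescence ratio over baseline after carbachol; higher B-score means a larger calcium signal and so more RGS4 inhibition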
Kir21 inh: blocks the mouse Kir2.1 inward-rectifier potassium channel; HEK293-Kir2.1, FluxOR thallium flux fluorescence; active compounds read low; B-score at 10 µM; actives 0.85% (n = 310,000); AID 1672;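 active means fluorescence ratio B-score at or below minus 3 SD of library scores, with starting-brightness B-score within 2 SD, cut at about -4.2 in these data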;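 further: channel flux triggered by added potassium and thallium sulfate stimulus; B-score of peak minus minimum fluorescence over baseline after thallium stimulus; more negative B-score means stronger Kir2.1 block with less thallium influx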
Target sequence (P35561 whole entry, looked up): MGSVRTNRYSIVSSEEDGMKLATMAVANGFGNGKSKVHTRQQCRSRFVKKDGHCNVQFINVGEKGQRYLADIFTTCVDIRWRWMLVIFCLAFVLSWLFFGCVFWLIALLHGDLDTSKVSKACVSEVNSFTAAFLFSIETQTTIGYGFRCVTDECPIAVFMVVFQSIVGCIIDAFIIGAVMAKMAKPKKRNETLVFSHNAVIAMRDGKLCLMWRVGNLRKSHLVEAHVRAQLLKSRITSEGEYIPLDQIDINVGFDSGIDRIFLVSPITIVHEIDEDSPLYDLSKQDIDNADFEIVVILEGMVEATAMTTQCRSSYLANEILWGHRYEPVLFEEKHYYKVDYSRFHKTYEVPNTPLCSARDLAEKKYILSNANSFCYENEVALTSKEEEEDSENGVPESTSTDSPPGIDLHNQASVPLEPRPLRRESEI
MrgX1 antagonist: human MrgX1 receptor antagonism, primary screen; Q96LB2; MRGX1-HEK293 calcium flux, Fluo-4, BAM8-22 antagonism; active compounds read low; B-score at 10 µM; actives 1.3% (n = 310,000); AID 588676;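 active means calcium-response B-score plate-corrected more than 3 library SD below zero, starting fluorescence within 5 deviations, no agonist response on first addition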;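 further: peak minus trough fluorescence over baseline after final BAM8-22 challenge near maximal dose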
RGS4 act: potentiators or activators of RGS4 | HEK293 M3R/inducible RGS4, carbachol calcium flux Fluo4; active compounds read low | B-score at 10 µM | actives 0.92% (n = 310,000) | AID 463111;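 active means B-score of the integrated calcium signal more than 4 SD below the library mean, with starting fluorescence not abnormally high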;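 further: negative B-score means reduced calcium response which marks RGS4 activation or potentiation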
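System – HEK293 FlpIn-TREx cells, stable M3R, doxycycline-inducible RGS4 · Reagent – ECmax carbachol challenge · Times – compound preincubation 20 min at room temperature before agonist · Technique – Fluo4 fluorescence kinetic imaging of calcium · Measure – B score of integrated Fluo4 ratio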
RGS4 act valid: RGS4 activation, validation assay; actives 89% (n = 1,100); HEK293 M3R/RGS4 inducible, carbachol calcium flux Fluo4; shares compounds with RGS4 act; inhibition, % at 10 µM; AID 602282;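 active means inhibition above 3 SD of the buffer control wells, cut at about 41% in these data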;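 further: signal is the integrated peak-minus-minimum Fluo4 fluorescence over baseline ratio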
M3R Ca counter: activity in cells without induced RGS4 expression. shares compounds with RGS4 act. HEK293 M3R non-induced RGS4, Fluo4 calcium flux; after carbachol challenge at its EC90. inhibition, % at 10 µM. actives 82% (n = 1,100);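 active means inhibition exceeding 3 SD of buffer-only control wells, cut at about 26% in these data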;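 further: percent drop in integrated peak-minus-baseline over baseline Fluo4 ratio after carbachol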
Numbers without * were called inactive; i = inactive; . = not tested or not shown.

SMILES	MrgX1 ag	MrgX1 PAM	RGS4 block	Kir21 inh	MrgX1 antagonist	RGS4 act	RGS4 act valid	M3R Ca counter
COc1ccc(CCC(=O)N2CCN(c3cccc(C)c3C)CC2)cc1	i	i	i	-2.06	i	i	.	.
Cc1ccc(C(=O)NC(=S)NNC(=O)c2ccccc2O)cc1	i	i	i	-0.33	i	i	.	.
CC(C)(C)c1[nH]nc2c1C(Cc1ccccc1)C(C#N)=C(N)O2 (stereo unspecified)	i	i	i	-1.3	-5.1*	-9.3*	92.0*	83.8*
CSc1cccc(NS(=O)(=O)c2cc(Br)cnc2N)c1	i	i	i	-3.58	i	-7.66*	92.5*	97.8*
O=C(CCN1CCOCC1)N1c2ccccc2Sc2ccc(Cl)cc21	i	i	i	-0.82	i	-8.94*	92.0*	89.8*
CCOC(=O)c1cnn(-c2ccccc2)c1NC(=O)c1ccc(C)cc1	i	i	i	-1.18	i	i	.	.
CCN(Cc1ccccc1)Cc1ccc(OCc2ccccc2)cc1	i	i	i	-0.04	i	-8.35*	93.0*	69.8*
CCCc1nc2ccccc2c(C(=O)OCC(=O)Nc2cccc(S(=O)(=O)N3CCOCC3)c2)c1CC	i	i	i	1.64	i	-8.86*	91.5*	91.8*
Cc1cc2cc(C)c(NCCNC(=O)c3cccs3)nc2cc1C	i	i	i	0.81	i	i	.	.
COc1ccc(CCNC(=O)C(=O)NCC2CCCN2S(=O)(=O)c2ccccc2)cc1 (stereo unspecified)	i	i	i	-0.74	i	-12.1*	87.5*	54.3*
O=C(NCc1ccco1)c1cc(S(=O)(=O)N2CCCc3ccccc32)ccc1Cl	i	i	i	-0.17	i	i	.	.
COc1cccc(C(=O)Nc2cccc(-c3nnc(-c4ccccc4)o3)c2)c1	i	i	i	-1.43	i	-11.2*	76.0*	37.3*
Clc1cccc(CN2CCc3c([nH]c4ccccc34)C2)c1	i	i	i	-2.75	i	i	.	.
OCC1(Cc2ccccc2C(F)(F)F)CCN(Cc2ccc3c(c2)CCO3)CC1	i	i	i	-2.74	i	-10*	55.0*	83.8*
C/C(Cc1ccccc1)=N\NC(=O)c1cc(C(C)(C)C)[nH]n1	i	i	i	0.69	i	i	.	.
Cc1ccccc1Nc1nc(N)c2ccccc2n1	i	i	i	-2.01	i	i	.	.
O=C(NC1CCCCC1)C(c1ccccc1)N1CCc2ccccc21 (stereo unspecified)	i	i	i	-1.75	i	i	.	.
Oc1ccccc1Oc1ncc(Br)c(N2CCOCC2)n1	i	i	i	-0.54	i	-11.1*	92.5*	63.8*
COc1ccccc1OCC(=O)Nc1cccc(-c2nnc(-c3ccco3)o2)c1	i	i	i	0.72	i	-8.06*	78.5*	28.3*
Cc1cc(NC(=O)CSc2cn(CCNC(=O)c3ccc(F)cc3)c3ccccc23)no1	i	i	i	-0.87	i	-7.66*	69.0*	33.3*
CC(C)(C)N(Cc1ccccc1)C(=O)c1ccc2c(c1)OCCO2	i	i	i	0.67	i	-9.2*	92.0*	53.8*
CCc1cccc(C)c1NC(=O)C(c1ccccc1)N1CCC1=O (stereo unspecified)	i	i	i	0.55	i	i	.	.
C/C(=N\NC(=O)c1ccccc1O)c1ccc(Br)s1	i	i	i	2.71	i	i	.	.
O=C(NCCc1ccc(F)cc1)C(=O)NCC1CCCN1S(=O)(=O)c1ccccc1 (stereo unspecified)	i	i	i	2.3	i	-9.26*	89.5*	68.3*

Bioassay records as filed in PubChem.
